A selection: hits, their analogues and other compounds. The true share with any hit is near 2.3%.
TRPC4 agonist: activators of mouse TRPC4 channel; Q9QUQ5; HEK293 TRPC4beta/mu-opioid, Fluo4 calcium fluorescence; stronger effect = higher value; B-score at 10 µM; 310,000 compounds, 0.49% hits; AID 2237;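 active means B-score above 5 SD of library B-scores, and initial fluorescence ratio not above library mean plus 5 SD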;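 further: positive B-score marks a calcium rise read as TRPC4 activation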
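Incubation: 45 min room-temperature Fluo4 loading, 110 s read / System: HEK293 cells stably co-expressing mouse TRPC4beta and mu-opioid receptor / Signal: Fluo4 fluorescence, kinetic / Control set: buffer (low) and maximal DAMGO (high) / Measure: integrated baseline-normalised fluorescence ratio, converted to per-well B score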
TRPC6 activator: mouse TRPC6 channel activation. Q61143. HEK293-TRPC6 membrane potential dye fluorescence; stronger effect = higher value. B-score at 10 µM. 310,000 compounds, 0.13% hits;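 active means B-score of the integrated fluorescence ratio above library mean plus 3 SD, and starting fluorescence ratio within library mean plus 5 SD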;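 further: higher score means more depolarization so channel activation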
Target sequence (Q61143 whole entry, looked up): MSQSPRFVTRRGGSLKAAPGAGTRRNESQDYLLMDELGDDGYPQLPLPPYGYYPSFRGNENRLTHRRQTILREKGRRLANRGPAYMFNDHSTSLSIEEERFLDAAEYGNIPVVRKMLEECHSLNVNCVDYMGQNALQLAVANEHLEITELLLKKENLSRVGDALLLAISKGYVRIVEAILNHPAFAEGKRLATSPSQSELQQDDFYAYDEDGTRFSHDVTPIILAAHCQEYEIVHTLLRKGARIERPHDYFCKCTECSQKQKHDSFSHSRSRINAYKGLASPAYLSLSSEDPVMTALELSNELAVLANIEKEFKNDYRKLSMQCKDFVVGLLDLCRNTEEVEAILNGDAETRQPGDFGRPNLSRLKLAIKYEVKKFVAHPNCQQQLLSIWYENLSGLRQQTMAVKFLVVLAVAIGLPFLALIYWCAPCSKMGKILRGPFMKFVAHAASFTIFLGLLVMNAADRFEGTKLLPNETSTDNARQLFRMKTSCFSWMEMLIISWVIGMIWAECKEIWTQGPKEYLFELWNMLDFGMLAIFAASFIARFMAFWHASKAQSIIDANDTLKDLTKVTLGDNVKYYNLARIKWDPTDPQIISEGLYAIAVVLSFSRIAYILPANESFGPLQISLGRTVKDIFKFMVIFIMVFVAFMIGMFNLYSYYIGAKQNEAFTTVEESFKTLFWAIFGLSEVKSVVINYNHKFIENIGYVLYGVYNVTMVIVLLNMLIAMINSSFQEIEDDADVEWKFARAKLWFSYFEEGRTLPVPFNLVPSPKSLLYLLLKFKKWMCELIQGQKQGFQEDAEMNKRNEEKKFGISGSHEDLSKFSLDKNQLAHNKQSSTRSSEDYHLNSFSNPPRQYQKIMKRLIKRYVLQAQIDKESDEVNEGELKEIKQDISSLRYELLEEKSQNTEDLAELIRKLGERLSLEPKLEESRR
TRPC4 inh: TRPC4 (mouse) channel inhibition; Q9QUQ5; HEK293 TRPC4beta/mu-opioid, DAMGO-evoked Fluo4 calcium flux; stronger effect = lower value; B-score at 10 µM; 300,000 compounds, 0.39% hits; AID 2247;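 active means B-score over 3 SD under the library average, no early fluorescence shift, positive overall ratio signal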
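test system = HEK293 cells with stable TRPC4beta plus mu-opioid receptor expression | detection = Fluo4 Ca2+ flux fluorescence | read-out = integrated fluorescence ratio relative to baseline, converted to per-well B score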
TRPC4 potent: allosterically enhances the mouse TRPC4 cation channel; 310,000 compounds, 0.42% hits; B-score at 10 µM; Q9QUQ5; HEK293 TRPC4beta/mu-opioid, DAMGO EC20, Fluo-4 Ca2+ flux; stronger effect = higher value;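 active means B-score of calcium response area above 5 SD of library B-scores, with initial fluorescence ratio within 5 SD of library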;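 further: B-score of integrated fluorescence ratio over time as area under calcium response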
TRPC6 inhibitor: inhibitors of mouse TRPC6 channel | B-score at 10 µM | AID 2553 | HEK293-TRPC6, membrane potential dye, ACh-evoked depolarization; stronger effect = lower value | Q61143 | 310,000 compounds, 1.1% hits;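 active means B-score under library mean minus 3 SD, initial fluorescence not abnormally high, positive integrated signal ratio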;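 further: B-score derived from integrated fluorescence ratio over the kinetic read; more negative B-score means stronger inhibition of depolarization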
TRPC4 sel inh 2: second check of whether TRPC6 inhibitors also affect mouse TRPC4. HEK293 TRPC4/MOR, membrane potential dye fluorescence; channel activated by saturating DAMGO dose. inhibition, % at 10 µM. 920 compounds, 42% hits. shares compounds with TRPC6 inhibitor;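 active means compounds whose fluorescence signal differed from control wells by over 3 SD, either direction, in both duplicate plates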
TRPC4 spec: mouse TRPC4 off-target activity of TRPC6 inhibitors | shares compounds with TRPC6 inhibitor | HEK293 TRPC4/mu-opioid, membrane potential fluorescence | activity change, negative = inhibition, % at 10 µM | 920 compounds, 61% hits;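 active means rise or fall in signal beyond 3 SD of buffer-only wells in both replicate plates, either sign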;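 further: integrated kinetic ratio of fluorescence range over baseline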
HEK293 MPD ctr 2-1: second counter-screen for TRPC6 inhibitors: parental HEK293 cells | signal change vs control, % at 10 µM | parental HEK293 membrane potential dye fluorescence; maximal acetylcholine challenge after compound addition | shares compounds with TRPC6 inhibitor | AID 2779 | 920 compounds, 31% hits;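 active means membrane potential signal moving either way by over 3 SD of the maximum-effect control, in both duplicate plates, meaning non-specific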
HEK293 MPD ctr-1: checks TRPC6 inhibitor effects in parental HEK293 cells; membrane potential signal change, % at 10 µM; AID 2780; shares compounds with TRPC6 inhibitor; parental HEK293 membrane potential dye fluorescence; 920 compounds, 60% hits;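 active means membrane potential signal shifting up or down by more than 3 SD of buffer-only wells, on both duplicate plates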
HEK293 MPD ctr-2: parental HEK293 nonspecific activity of TRPC6 modulators | shares compounds with TRPC6 inhibitor | membrane potential dye fluorescence | membrane potential signal change, % at 10 µM | 2,400 compounds, 51% hits | AID 488924;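 active means membrane potential signal moves up or down beyond 5 SD from buffer-only wells, on both duplicate plates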
HEK293 MPD ctr 2-2: second check of TRPC6 modulator effects in parental HEK293 cells; AID 488926; inhibition, % at 10 µM; shares compounds with TRPC6 inhibitor; membrane potential dye fluorescence; after compound, maximal acetylcholine stimulation; 2,400 compounds, 14% hits;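 active means membrane potential signal drops by more than 5 SD from the mean control signal, in both duplicate plates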;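 further: plate controls were acetylcholine ECmax control wells for no effect and buffer only wells for full effect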
TRPC4/MOR mod: tests whether TRPC6 modulators also affect mouse TRPC4; shares compounds with TRPC6 inhibitor; HEK293 TRPC4/mu-opioid, membrane potential fluorescence; percent change from control (negative = decrease, positive = increase), % at 10 µM; 2,400 compounds, 69% hits;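 active means membrane potential signal moved up or down beyond 5 SD of buffer control wells, in both duplicate plates, actives on both sides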;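 further: plate controls were assay buffer wells for no effect and DAMGO maximal-effect wells for full effect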
TRPC4 ctr inh 2: second check of whether TRPC6 modulators also affect mouse TRPC4. shares compounds with TRPC6 inhibitor. HEK293 TRPC4/mu-opioid, membrane potential dye fluorescence; stimulated with maximal-effect DAMGO. inhibition, % at 10 µM. 2,400 compounds, 55% hits;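 active means drop in membrane potential signal beyond 5 SD of the control wells in both duplicate plates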;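 further: TRPC4 counter screen for TRPC6 hits run under conditions tuned for TRPC6 not TRPC4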
TRPC6 inh conf: confirmation of mouse TRPC6 inhibitors; shares compounds with TRPC6 inhibitor; HEK293-TRPC6, membrane potential dye, ACh-evoked depolarization; inhibition, % at 10 µM; 3,300 compounds, 43% hits; AID 488960;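 active means fluorescence ratio falls more than 5 SD below the full-stimulation control mean, in both duplicate runs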;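 further: integrated fluorescence ratio of peak minus minimum over baseline after agonist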
TRPC6 act conf: confirmation of mouse TRPC6 activators; shares compounds with TRPC6 inhibitor; HEK293-TRPC6 membrane potential dye fluorescence, FDSS; activation, % at 10 µM; 2,800 compounds, 11% hits; AID 488961;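 active means ratio signal rise beyond 5 SD above unstimulated control wells' mean, seen in both duplicate runs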;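 further: plate controls were buffer EC0 wells for no effect and acetylcholine ECmax response for full effect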
An asterisk follows results filed as active; i = inactive; · = no result shown.

SMILES	TRPC4 agonist	TRPC6 activator	TRPC4 inh	TRPC4 potent	TRPC6 inhibitor	HEK293 MPD ctr-2	HEK293 MPD ctr 2-2	TRPC4/MOR mod	TRPC4 ctr inh 2	TRPC6 inh conf	TRPC6 act conf	others
O=C(O)c1cc(NN=C2c3ccccc3-c3ccccc32)ccc1Cl	i	i	-8*	i	-5.4*	i	i	-12%*	59%*	61%*	·
c1ccc(-n2cccc2CNC2CCCCC2)cc1	i	i	i	i	-6.9*	·	·	·	·	i	·	TRPC4 sel inh 2=i;TRPC4 spec=i;HEK293 MPD ctr 2-1=i;HEK293 MPD ctr-1=i
Cc1ccc2nc3c(cc(S(=O)(=O)c4ccccc4)c(=N)n3Cc3ccco3)c(=O)n2c1	i	i	i	i	-5.5*	i	i	i	i	i	i
COC(=O)Cn1c(=NC(=O)c2cc(OC)cc(OC)c2)sc2cc(OC)ccc21	i	i	i	i	i	·	·	·	·	·	·
Cc1ccc(NC(=O)CCC(=O)n2nc(C)cc2C)c(C)c1	i	i	i	i	-5.9*	i	i	i	i	i	i
Cc1ccc(OCCCc2c(C)n[nH]c2C)cc1	i	i	i	i	i	·	·	·	·	·	·
C[n+]1cccc2ccc3c(c21)OC(N)=C(C#N)C3c1ccccc1 (stereo unspecified)	i	i	i	i	-9.2*	-284%*	80%*	-48%*	60%*	74%*	i
O=C(C[n+]1ccccc1)c1ccc(-c2ccccc2)cc1	i	i	i	i	i	·	·	·	·	·	·
COC(=O)Nc1cc(C)nc2ccccc12	i	i	i	i	i	·	·	·	·	·	·
CCOC(=O)c1c(-c2ccccc2)oc2cc(CN(C)C)c(O)c(CN(C)C)c12	i	i	i	i	-7.7*	·	·	·	·	i	i	TRPC4 sel inh 2=i;TRPC4 spec=i;HEK293 MPD ctr 2-1=270%*;HEK293 MPD ctr-1=i
COC(=O)C1CCN(C(=O)COC(=O)CNS(=O)(=O)c2ccc(SC)c([N+](=O)[O-])c2)CC1	i	i	i	i	i	·	·	·	·	·	·
Cc1ccc2c(COC(=O)c3c(C)noc3C)cc(=O)oc2c1	i	i	i	i	i	·	·	·	·	·	·
CC(Oc1ccccc1)C(=O)Nc1ccc(NC(=O)c2ccccc2)cc1 (stereo unspecified)	i	i	i	i	i	·	·	·	·	·	·
CCN(CC)c1ccc(C2Nc3cccc4cccc(c34)N2)cc1	i	i	i	i	-5.5*	i	i	i	i	i	i
CN(C)CCN(C(=O)c1ccc2c(c1)OCCO2)c1nc2c(Cl)cccc2s1	i	i	i	i	-7.2*	·	·	·	·	98%*	i	TRPC4 sel inh 2=26%*;TRPC4 spec=-22%*;HEK293 MPD ctr 2-1=i;HEK293 MPD ctr-1=-288%*
O=C(NC1CCCC1)C(c1ccncc1)N(C(=O)c1csnn1)c1ccc(F)c(Cl)c1 (stereo unspecified)	i	i	i	i	i	·	·	·	·	·	·
O=C1c2cnc3ncnn3c2CC2c3ccccc3CCN12 (stereo unspecified)	i	i	i	i	-5*	-105%*	i	-20%*	i	i	i
O=C(CN1CCS(=O)(=O)CC1)N/N=C/c1cccc(C(F)(F)F)c1	i	i	i	i	-5.3*	i	i	i	i	i	i
Cc1noc(C)c1COC(=O)Cc1ccc(Br)cc1	i	i	i	i	i	·	·	·	·	·	·
O=C(Nc1ccccc1C(=O)O)c1ccc(NC(=O)c2ccc(Br)o2)cc1	i	17*	i	i	i	190%*	i	27%*	i	i	94%*
CN1CCC(NCCC(c2ccc(F)cc2)c2ccc(Cl)cc2)CC1 (stereo unspecified)	i	i	i	i	-5.4*	104%*	i	18%*	56%*	i	·
Cc1ccc(C(=O)Nc2cccc(N(C)S(C)(=O)=O)c2)cc1S(=O)(=O)Nc1ccccc1	i	i	i	i	-7.7*	·	·	·	·	i	i	TRPC4 sel inh 2=i;TRPC4 spec=i;HEK293 MPD ctr 2-1=i;HEK293 MPD ctr-1=i
O=C(OCC(=O)N1CCCC1=O)c1cccc(S(=O)(=O)N2CCOCC2)c1	i	i	i	i	i	·	·	·	·	·	·
Cc1nonc1OCCN1CCN(c2ccccc2[N+](=O)[O-])CC1	i	i	i	i	i	·	·	·	·	·	·
CCOC(=O)C1Cc2ccccc2CN1 (stereo unspecified)	i	i	i	i	i	·	·	·	·	·	·
CN(C)CCCN(C(=O)c1cc2ccccc2oc1=O)c1nc2ccc(F)cc2s1	i	i	i	i	i	·	·	·	·	·	·
COc1ccc2c(c1)N(C)/C(=C1/SC(=NCc3ccccc3)N(c3ccccc3)C1=O)S2	i	i	i	i	-6.5*	i	i	i	i	i	i
COc1cc2c(c(OCC(=O)NC(C)C)c1)C(=O)O[C@@H](C)CCCC(=O)CCCCC2	i	i	i	i	i	·	·	·	·	·	·
CCOc1ccc(-c2cc(CCCC(=O)N3CCN(c4ccc(OC)cc4)CC3)no2)cc1	i	i	i	i	i	·	·	·	·	·	·

Bioassay records deposited in PubChem by Johns Hopkins Ion Channel Center.
